Bioassay records deposited in PubChem by several laboratories.
SR-BI DiI inh: mouse SR-BI HDL lipid transfer inhibition; Q61009; ldlA[mSR-BI] CHO cells, DiI-HDL uptake fluorescence, 3 h; inhibition, % at 12.5 µM; actives 0.96% (n = 320,000);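 active = mean replicate inhibition of at least 70% and a set share of replicates each scoring 70 or more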;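 also: 0% = median of neutral control wells and 100% = median of positive control wells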
Target sequence (Q61009 whole entry, looked up): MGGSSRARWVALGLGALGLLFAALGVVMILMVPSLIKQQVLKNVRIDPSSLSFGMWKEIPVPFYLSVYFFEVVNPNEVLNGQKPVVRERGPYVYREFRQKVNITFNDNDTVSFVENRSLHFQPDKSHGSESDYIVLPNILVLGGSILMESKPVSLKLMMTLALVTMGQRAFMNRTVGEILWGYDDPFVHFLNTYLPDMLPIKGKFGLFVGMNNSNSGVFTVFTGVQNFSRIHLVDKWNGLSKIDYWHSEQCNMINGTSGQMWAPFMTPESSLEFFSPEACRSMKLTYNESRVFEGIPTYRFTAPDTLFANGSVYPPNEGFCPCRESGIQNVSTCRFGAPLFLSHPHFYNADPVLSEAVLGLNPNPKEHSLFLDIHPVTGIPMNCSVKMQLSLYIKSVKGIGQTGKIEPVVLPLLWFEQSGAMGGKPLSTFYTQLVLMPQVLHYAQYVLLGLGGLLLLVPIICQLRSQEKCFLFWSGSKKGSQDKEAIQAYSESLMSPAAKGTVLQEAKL
SMARCA2 activ: SMARCA2 function activation, primary screen. activation, % at 9.1 µM. AID 652017. MG213 cells, MMTV-luciferase reporter, dexamethasone, overnight. actives 1% (n = 370,000); in the data active = activation above about 7.8%;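 also: 0% = vehicle wells and 100% = reference activator wells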
SR-BI DiI-HDL act: enhances SR-BI lipid uptake from DiI-HDL | AID 504775 | activation, % at 12.5 µM | CHO ldlA[mSR-BI] cells, DiI-HDL uptake fluorescence, 3 h; 100 = double the neutral-control signal | actives 0.096% (n = 320,000);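 active = mean replicate activation of at least 60% and every replicate at or above 60%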;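 also: 0% = median plate neutral-control signal and 100% = twice that signal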
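Test system: SR-BI-overexpressing, LDLR-lacking CHO cells. Measured by: DiI fluorescence, bottom read. Medium: Ham's F12 with 0.5% BSA, HEPES 25 mM, pH 7.4. Timing: 3 h uptake period with compound, 37 °C.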
AHR activator: activates the human aryl hydrocarbon receptor; AHR-responsive luciferase reporter cells, luminescence; P35869; actives 2.5% (n = 320,000); AID 2796; activation, % at 5 µM; in the data active = activation above about 47%;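 also: 0% = vehicle wells and 100% = reference agonist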
Lipid droplet: hepatic lipid droplet formation modulation; AML12 mouse hepatocytes, oleate lipid droplets, BODIPY imaging; inhibition, % at 6.5 µM; actives 0.4% (n = 240,000);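 active = lipid droplet intensity inhibited by at least 50%, with more than 500 cells counted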
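material = mouse AML12 hepatocyte cell line, fixed after treatment | also added = 100 µM oleic acid challenge | doses = compound at 6.5 µM only | schedule = overnight exposure | technique = Image-based BODIPY and DAPI two-channel analysis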
Yeast superoxide: yeast age-related superoxide inhibition as caloric restriction mimetic | superoxide response (% of plate mean), % at 10 µM | AID 2690 | actives 0.18% (n = 330,000) | S. cerevisiae aged cells, superoxide DHE fluorescence; active compounds read low;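 active = superoxide response under a set limit, about three screen SD below normal, cut at about 65% in these data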;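 also: yeast aged for seven days with compound at 30 °C before DHE staining; 100% = average MFI of all compound-treated wells on the plate with controls excluded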
* hit, by the source's call; · = no result shown. A selection: hits, their analogues and other compounds. The true share with any hit is near 4.3%.

SMILES | SR-BI DiI inh | SMARCA2 activ | SR-BI DiI-HDL act | AHR activator | Lipid droplet | Yeast superoxide
Cc1cc(NC(=O)COc2cc(F)cc(F)c2)n(-c2ccccc2)n1 | · | 5.1 | · | · | · | ·
O=C(NC1CCCC1)c1ccc2c(c1)N(Cc1ccc(F)cc1)CCS2 | 37.8 | -2.2 | -37.8 | 17.5 | 12.0 | 86.5
CCn1cnc2cc(NC(=O)c3ccc(C)cc3)ccc21 | -2.9 | 7.9* | 2.9 | 10.2 | 9.4 | 96.5
C[C@H](O)[C@@H]1CN2CCc3ccc(N4CCOCC4)cc3[C@@H]2C[C@@H]1N(C)CC1CCCCC1 | · | -1.3 | · | · | · | ·
Cc1ccc(C(=O)NNC(=O)c2ccccc2-n2cccc2)cc1 | -9.8 | 0.5 | 9.8 | 44.9 | -21.4 | 116.8
Cc1ccc(N=C2NC(=O)/C(=C/c3cccnc3)S2)c(C)c1 | -16.6 | -2.1 | 16.6 | 13.3 | -4.5 | 97.3
NS(=O)(=O)c1ccc(N/N=C/c2cn(-c3ccccc3)nc2-c2cccs2)c([N+](=O)[O-])c1 | 103.8* | -3.2 | -103.8 | -0.7 | 23.6 | 88.2
Cn1nc(-c2ccccc2F)c2cc(C(=O)N3CCN(C(=O)c4ccco4)CC3)sc21 | -3.3 | 0.2 | 3.3 | 66.4* | · | 100.9
Clc1ccc(CSc2cc3c(nn2)-c2ccccc2CC3)cc1 | -1.8 | 3.8 | 1.8 | 47.3* | · | 104.3
CC(NC(=O)c1cc2cc(F)ccc2[nH]1)c1ccccc1 (configuration not stated) | -42.6 | -1.7 | 42.6 | 53.2* | -23.9 | 89.5
COC(=O)c1ccc(NC(=O)CCOc2ccccc2)cc1 | -15.5 | -3.0 | 15.5 | 0.8 | -0.9 | 93.0
O=C1CCC2(CCCCC2)N1CCCO | · | -2.1 | · | · | · | ·
COc1ccc(-c2cc(-c3ccccc3)nc3ncnn23)cc1 | 32.8 | 0.1 | -32.8 | 8.4 | 10.7 | 87.2
CN(CC(=O)Nc1ccccc1Br)C(=O)c1cccc(S(=O)(=O)N2CCc3ccccc32)c1 | 81.8* | -1.4 | -81.8 | · | · | ·
CCCCOc1ccc(C)cc1CN(CCO)CCO | -22.7 | -2.4 | 22.7 | -1.3 | 5.6 | 105.6
CCN1CCN(Cc2ccc(NC(=O)c3cccc(-c4ccc5nc(NC(=O)C6CC6)sc5n4)c3)cc2C(F)(F)F)CC1 | · | 1.5 | · | · | · | ·
O=C(CSc1nnc(COc2ccccc2)n1-c1ccc(Cl)cc1)Nc1ccc2c(c1)OCCO2 | · | -5.3 | · | · | · | ·
COC(=O)[C@]12C[C@H](CC(=O)NCc3ccc(C)o3)C(=O)N(Cc3cccc4ccccc34)C1=C[C@H](COCc1ccccc1)O[C@@H]2C | · | -4.0 | · | · | · | ·
Cc1ccc(NN=C2c3ccccc3-c3ccccc32)cc1 | 30.0 | -0.3 | -30.0 | 67.9* | 21.4 | 107.2
COc1ccc(CN2CCNC(=O)C2CC(=O)NCc2csc(C(C)C)n2)c(OC)c1 (configuration not stated) | · | 1.3 | · | 47.3* | -0.4 | 107.8
C/C(=N\Nc1ccc([N+](=O)[O-])cc1)c1ccc(N2CCOCC2)cc1 | 59.1 | -0.2 | -59.1 | 6.7 | -4.9 | 84.4
O=C1c2ccccc2-c2onc3ccc(NCCCn4ccnc4)c1c23 | · | · | · | 59.6* | -7.0 | 112.0
COC(=O)c1cc(S(=O)(=O)NCC2CCN(C(=O)C(=O)c3cccs3)CC2)cs1 | · | -4.1 | · | · | · | ·
COc1cc2c(cc1NC(=S)NC(=O)/C=C/c1ccc(OC)c(OC)c1)oc1ccccc12 | 33.0 | -2.3 | -33.0 | · | -22.9 | ·
COc1ccc(OC)c(NC(=O)NCc2cccnc2)c1 | -7.2 | -2.1 | 7.2 | 58.2* | 7.2 | 98.5
SMILES | SR-BI DiI inh | SMARCA2 activ | SR-BI DiI-HDL act | AHR activator | Lipid droplet | Yeast superoxide
CC(=O)Nc1ccc(S(=O)(=O)NCC2CCN(C(=O)C(=O)c3cccs3)CC2)cc1 | · | -4.5 | · | · | · | ·
S=c1[nH]nc(-c2ccccc2)n1/N=C/c1ccc(-c2ccccc2Cl)o1 | -24.0 | -4.4 | 24.0 | 52.8* | 5.8 | 93.2
Cc1ccc2nc(/C(C#N)=C/c3ccc(O)c(O)c3)[nH]c2c1 | 7.9 | 2.6 | -7.9 | 61.6* | 7.4 | 95.1
C[C@@H]1CN([C@@H](C)CO)C(=O)Cc2cc(NC(=O)Nc3ccc(C(F)(F)F)cc3)ccc2O[C@@H]1CN(C)S(=O)(=O)c1ccc(Cl)cc1 | -89.9 | -0.4 | 89.9* | 7.9 | · | 87.5
CCc1c(C)nc2cc(-c3cccc(Br)c3)[nH]n2c1=O | -4.5 | 2.1 | 4.5 | 70.5* | -0.6 | 83.5
COc1ccccc1NC(=O)Nc1nc(CC(=O)NCc2c(F)cccc2F)cs1 | 71.8* | -0.8 | -71.8 | 21.6 | · | 105.3
O=C(Nc1cccc(S(=O)(=O)NC2=NCCCCC2)c1)c1cc(-c2ccccc2)nc2ccccc12 | 76.7* | -2.0 | -76.7 | 3.1 | 37.8 | 105.4
O=C(Nc1nc2ccc(F)cc2s1)C1CCN(S(=O)(=O)c2cc([N+](=O)[O-])ccc2Cl)CC1 | 76.6* | -4.3 | -76.6 | 9.9 | -43.7 | 103.4
Cc1ccc(N/N=C2\CS(=O)(=O)N(C)c3ccsc32)cc1 | 25.5 | 0.6 | -25.5 | 41.4 | 1.1 | 111.2
Nc1nonc1-n1nnc(C(=O)N/N=C/c2ccccc2F)c1-c1cccs1 | 74.4* | -2.9 | -74.4 | 11.7 | -6.7 | 83.7
C/C(=N\NC(=O)c1cccc(N/N=C(\C)c2ccccc2)c1)c1ccccc1 | 79.0* | 4.4 | -79.0 | 12.7 | -1.2 | 93.6
CSCCC(NC(=O)c1ccccc1Cl)C(=O)N1CCC1 (configuration not stated) | -17.2 | -1.4 | 17.2 | 0.7 | · | 91.2
CC1(C)CC(=O)C=C(c2ccccc2F)C1=O | · | 0.8 | · | · | · | ·
COc1ccc(C)cc1NC(=O)C(OC(=O)CNC(=O)c1cccc(F)c1)c1ccccc1 (configuration not stated) | 12.0 | -2.6 | -12.0 | 72.0* | 7.4 | 82.9
CC(=O)O[C@@H]1C=C[C@@H](C#Cc2ccc(C(C)(C)C)cc2)O[C@@H]1COC(=O)Nc1ccccc1 | · | -7.3 | · | · | · | ·
CN1C(=O)C[C@@](C#N)(C(=O)NCC(F)(F)F)[C@H]1c1ccccc1 | · | 2.7 | · | · | · | ·
COC(=O)c1ccccc1-c1c2ccc(=N)cc-2oc2cc(N)ccc12 | 76.6* | -3.1 | -76.6 | 0.7 | · | 125.1
Cc1ccccc1C(=O)O/N=C(\N)c1cccc([N+](=O)[O-])c1 | 19.3 | 2.7 | -19.3 | 94.5* | · | 105.0
CCCCCCCCN1C(=O)[C@@H](CC(=O)NCCCOC)C[C@@]2(C(=O)OC)C1=C[C@H](C(C)(C)C)O[C@@H]2C | · | -6.5 | · | · | · | ·
COc1cc(OC)cc(C(=O)N(CCCN2C(=O)c3cccc4cccc(c34)C2=O)c2cccc(OC)c2)c1 | -2.6 | -1.5 | 2.6 | 103.3* | -17.4 | 88.3
Cc1ccc(C(=O)N/N=C/c2cc(Br)ccc2O)cn1 | 74.7* | -2.3 | -74.7 | 12.7 | -2.2 | 96.0
Cc1cnc(NC(=O)c2sc(Nc3ccccc3)nc2N)o1 | 5.3 | 3.0 | -5.3 | 54.6* | -0.4 | 114.0
CCCCNC(=O)C[C@H]1C[C@@]2(C(=O)OC)C(=C[C@H](COCc3ccccc3)O[C@@H]2C)N(Cc2ccccc2)C1=O | · | -3.2 | · | · | · | ·
CCN(CC)c1ccc(NC(=O)CSc2nnc(SCc3ccc(Cl)cc3)s2)cc1 | · | -5.3 | · | · | · | ·
CC1=NN(c2nc(-c3ccc(C)cc3)cs2)C(=O)C1N=Nc1ccccc1O (configuration not stated) | 152.2* | 3.1 | -152.2 | 50.6* | 0.8 | 86.5
Cc1ccc(-c2[nH]c3cc(C(N)=O)ccc3c(=O)c2O)cc1 | -4.0 | 0.1 | 4.0 | 66.3* | · | 88.5
